Assay [1] in a line: inhibitors of TNFa-induced NFkB p65 translocation, primary screen, imaging, HUVEC, MLSMR starter and 10KST1 sets (AID 438;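 active = inhibition above 20% together with a positive visual image hit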;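 also: compound added about 3h40 before a 20 min TNFalpha stimulation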;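 as to inhibition: signal is the nuclear over cytoplasmic p65 intensity ratio per well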). Conditions: HUVEC TNFa-induced p65 nuclear translocation; cell count: measured here: nuclei count (cytotoxicity indicator), at 2.08 µM; inhibition: at 2 µM, stronger effect = higher value, 0% TNFa-plus-vehicle, 100% no-TNFa wells.
Assay [2] can be described thus: inhibitors of mutant huntingtin aggregation, primary screen, imaging, exon1htt(103Q)mCFP cells, high-content imaging (AID 483).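 Also: compound exposure lasted 3 days before fixation.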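 As to nuclei count: percent of the per-plate median nuclei count of sample wells.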 The settings on record: exon1htt(103Q)mCFP cell line, aggregate imaging, at 2 µM; inhibition of aggregation: stronger effect = higher value; nuclei count: measured here: cell count, toxicity.
Assay [3] in a line: inhibitors of E-selectin induction by TNFa, primary screen, imaging, HUVEC, immunofluorescence, MLSMR starter and 10KST1 sets (AID 487;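 active = visually confirmed hit in the image check and inhibition above 20%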;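 as to inhibition: signal is fraction of cell area covered by stained E-selectin grains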;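 as to nuclei count: 100% = median nuclei count of all wells on the same plate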). Conditions: HUVEC TNFalpha-induced E-selectin immunofluorescence imaging, at 2 µM; inhibition: stronger effect = higher value; nuclei count: measured here: cell number, toxicity.
Assay [4] addresses Voltage-gated potassium channel subunit beta-2 (Rattus norvegicus) (UniProt P62483). The assay can be described thus: KvBeta enzyme negative modulators, primary screen, biochemical, NADPH fluorescence (AID 622;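 active = fluorescence slope higher than the sample average by over 3 SD, cut at about -0.22 in these data, passing the limit was not always enough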;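 also: slope of raw intensity against log time taken from 70 to 1610 s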). The settings on record: recombinant KvBeta, 4-cyanobenzaldehyde reduction, at 10 µM, stronger effect = higher value.
For assay [5] the target is unchanged. The assay can be described thus: KvBeta positive modulators, primary screen, biochemical, NADPH fluorescence (AID 623;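 active = NADPH fluorescence slope more negative than the mean of all samples by about 3 SD, 99.7% confidence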;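 also: fluorescence intensity change per second fitted from 20 to 320 s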). The settings on record: Recombinant KvBeta, NADPH fluorescence decrease slope, 10 min; at 10 µM; stronger effect = lower value.
The target of assay [6] is Muscarinic acetylcholine receptor M4 (Homo sapiens) (UniProt P08173). Kind of assay: compounds altering M4/GIRK thallium flux, either direction, primary screen, M4 allosteric agonist project, cell-based, HEK293 M4/GIRK, BTC-AM (AID 625;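 active = fluorescence slope after compound addition differing from the mean of all tested samples at 99.7% confidence, mostly higher but some lower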;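 also: thallium influx through GIRK channels coupled to M4 in HEK293 cells with BTC-AM dye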). The settings on record: at 10 µM, actives lie on both sides. A digest of the protocol: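 Assay system: HEK293 cells with M4 receptor and GIRK channels / Controls: carbachol and DMSO controls / Schedule: 1 h dye loading, 2 min kinetic read / Technique: kinetic fluorescence with BTC-AM dye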
Chain of Muscarinic acetylcholine receptor M4 (Homo sapiens) (P08173 whole entry, looked up): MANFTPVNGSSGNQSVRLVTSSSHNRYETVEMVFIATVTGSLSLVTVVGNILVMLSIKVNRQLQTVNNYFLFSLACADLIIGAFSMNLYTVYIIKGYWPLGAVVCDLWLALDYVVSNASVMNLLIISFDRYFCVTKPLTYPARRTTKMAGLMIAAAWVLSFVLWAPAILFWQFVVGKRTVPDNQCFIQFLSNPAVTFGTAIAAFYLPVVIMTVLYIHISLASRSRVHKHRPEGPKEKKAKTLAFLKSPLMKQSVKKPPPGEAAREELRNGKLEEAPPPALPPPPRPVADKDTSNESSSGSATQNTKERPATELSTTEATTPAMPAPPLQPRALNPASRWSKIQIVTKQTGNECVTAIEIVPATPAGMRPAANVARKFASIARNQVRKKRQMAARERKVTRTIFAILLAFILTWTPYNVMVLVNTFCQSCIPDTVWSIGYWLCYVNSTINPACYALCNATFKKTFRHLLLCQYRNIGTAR

Assay [7] can be described thus: inhibitors of Sendai virus-induced IRF3 signaling, primary screen, TLR/RLR signaling modifier project, cell-based, Sendai virus stimulus, luciferase, 10K MLSCN set (AID 602276;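 active = inhibition at or above 50% at 10 µM; inactive = inhibition below 50%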;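 also: firefly luciferase from ISG56 promoter only with Renilla not read in this screen; 0% = Sendai virus plus DMSO and 100% = medium plus DMSO without virus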). Conditions: HEK293 RL24 IRF3 luciferase reporter, at 10 µM, stronger effect = higher value. Background: In a reporter assay the amount or activity of a reporter protein is the signal.
Assay [8] is described as follows: inhibitors of poly I:C-induced TLR3 signaling, primary screen, cell-based, poly I:C stimulus, luciferase, 10K MLSCN set (AID 602277;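 active = inhibition of the reporter signal at or above 50%; inactive = inhibition below 50%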). The settings on record: HEK293-TLR3 RL24 IRF3 luciferase reporter, at 10 µM, stronger effect = higher value.

Structures are written as SMILES. Activity calls are given as the source filed them.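 The calls were made as follows, unless noted: active = visual image review flags a hit and inhibition of aggregation exceeds 20%; inconclusive = visual hit but inhibition at or below 20%; inactive = no hit on visual image review.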

Chain of Voltage-gated potassium channel subunit beta-2 (Rattus norvegicus) (P62483 whole entry, looked up): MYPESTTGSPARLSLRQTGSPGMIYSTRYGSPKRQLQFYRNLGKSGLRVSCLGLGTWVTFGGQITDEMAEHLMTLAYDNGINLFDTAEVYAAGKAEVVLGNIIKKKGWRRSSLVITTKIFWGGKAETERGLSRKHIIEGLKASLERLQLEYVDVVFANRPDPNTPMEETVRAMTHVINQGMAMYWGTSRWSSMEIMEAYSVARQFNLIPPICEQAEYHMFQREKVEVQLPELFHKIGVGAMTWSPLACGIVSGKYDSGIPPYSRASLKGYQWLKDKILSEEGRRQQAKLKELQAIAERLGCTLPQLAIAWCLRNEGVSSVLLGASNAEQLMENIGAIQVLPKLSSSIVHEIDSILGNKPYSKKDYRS

Regarding `Cn1c(Cc2cccs2)nnc1SCC(=O)N1CCc2ccccc21`, in assay [1], the cell count came to 369. Also, the inhibition (commonly the relative decrease from the control value, in per cent) in assay [1] was -1.8% (inactive); in assay [3], -67.8% (inactive); in assay [7], 8.51% (inactive); in assay [8], 16.5% (inactive). Further, the inhibition of aggregation in assay [2] is 14.1% (inactive). The figures for the nuclei count in assay [2] and in assay [3] were 93.4% and 93.3%, respectively. Besides, the fluorescence slope in assay [4] is -0.479 (inactive); in assay [6] it was 0.00472 (inactive). Also, the NADPH fluorescence slope in assay [5] was -6.1e-05 (inactive).
On to `CCCn1c(NC(=O)C2COc3ccccc3O2)nc2ccccc21` (centres undefined), for which the cell count in assay [1] stood at 496. The inhibition is 1% (inactive) in assay [1], -56% (inactive) in assay [3], 15.8% (inactive) in assay [7] and 17.5% (inactive) in assay [8]. In assay [2], the inhibition of aggregation was -4.8% (inactive). The nuclei count in assay [2] is 98.3%; in assay [3], 102%. The values for the fluorescence slope in assay [4] and in assay [6] were -0.467 (inactive) and 0.00578 (inactive), respectively. In addition, the NADPH fluorescence slope in assay [5] was 0.000114 (inactive).
Take `CC(=O)c1ccc(NC(=O)c2noc3c2CCCCC3)cc1`: the cell count in assay [1] was 214. In addition, the inhibition in assay [1] is 2.3% (inactive); in assay [3] it was -10.4% (inactive); in assay [7] it was -32.5% (inactive); in assay [8], -114% (inactive). Moreover, in assay [2], the inhibition of aggregation is -0.6% (inactive). For the same compound, the nuclei count stood at 108% in assay [2] and 118% in assay [3]. Further, the fluorescence slope was -0.512 (inactive) in assay [4] and 0.00493 (inactive) in assay [6]. In assay [5], the NADPH fluorescence slope is -6e-05 (inactive).
Consider `Cn1c(SCC(N)=O)nnc1C1CCN(S(=O)(=O)c2ccccc2C(F)(F)F)CC1`, for which the cell count in assay [1] came out at 554. The inhibition in assay [1] is -12.3% (inactive); in assay [3] it was 33.9% (inactive); in assay [7], 10.8% (inactive); in assay [8], 19.2% (inactive). Also, the inhibition of aggregation in assay [2] was 4% (inactive). The nuclei count in assay [2] is 88.2%; in assay [3], 96.6%. The results for the fluorescence slope in assay [4] and in assay [6] were -0.214 (inactive) and 0.00588 (inactive), respectively. For the same compound, in assay [5], the NADPH fluorescence slope is -3.4e-05 (inactive).
With `COc1ccc(Cl)cc1C(=O)n1nc(C)cc1C`, the cell count in assay [1] worked out at 346. The inhibition in assay [1] is -3.3% (inactive); in assay [3], -31% (inactive); in assay [7], -16.7% (inactive); in assay [8] it was -14.6% (inactive). For the same compound, the inhibition of aggregation in assay [2] is -15% (inactive). Also, the nuclei count was 106% in assay [2] and 118% in assay [3]. Further, the fluorescence slope is -0.355 (inactive) in assay [4] and 0.00581 (inactive) in assay [6]. Also, the NADPH fluorescence slope in assay [5] is -1.5e-05 (inactive).
In the case of `COc1cccc(OC)c1C(=O)Nc1cccc(C(C)=O)c1`, in assay [1], the cell count stood at 734. Besides, the inhibition is -11.6% (inactive) in assay [1], 15.5% (inactive) in assay [3], 12.1% (inactive) in assay [7] and 27.4% (inactive) in assay [8]. Also, the inhibition of aggregation in assay [2] was 19.3% (inactive). For the same compound, the nuclei count in assay [2] came out at 95.5%; in assay [3] it was 104%. The figures for the fluorescence slope in assay [4] and in assay [6] were -0.53 (inactive) and 0.00451 (inactive), respectively. For the same compound, the NADPH fluorescence slope in assay [5] was -1.1e-05 (inactive).
As for `Cc1cc(C)c(NC(=O)C2CCCN2CCO)c(C)c1` (centres undefined), the cell count in assay [1] was 553. For the same compound, the inhibition in assay [1] was -0.3% (inactive); in assay [3], -4.2% (inactive); in assay [7], -8.07% (inactive); in assay [8], -8.13% (inactive). For the same compound, the inhibition of aggregation in assay [2] was -3.4% (inactive). The figures for the nuclei count in assay [2] and in assay [3] were 92.5% and 84.4%, respectively. In addition, the figures for the fluorescence slope in assay [4] and in assay [6] were -0.514 (inactive) and 0.00468 (inactive), respectively. Besides, in assay [5], the NADPH fluorescence slope was -6.1e-05 (inactive).
Turning to `CC1=C(C(N)=O)C(c2ccc(Cl)cc2Cl)n2ncnc2N1` (centres undefined), the cell count in assay [1] turned out to be 631. In addition, the inhibition in assay [1] was -2.5% (inactive); in assay [3], -129% (inactive); in assay [7], 29.3% (inactive); in assay [8] it was 33.2% (inactive). For the same compound, the inhibition of aggregation in assay [2] was 18.4% (inactive). Further, the nuclei count in assay [2] turned out to be 105%; in assay [3], 106%. Also, the fluorescence slope in assay [4] was -0.558 (inactive); in assay [6] it was 0.00707 (inactive). In addition, the NADPH fluorescence slope in assay [5] is 2e-05 (inactive).
Take `O=C(CCCCCn1c(SCc2ccncc2)nc2ccccc2c1=O)NCc1ccco1`: the cell count in assay [1] was 458. Besides, the inhibition in assay [1] is -10.3% (inactive); in assay [3], -25.1% (inactive); in assay [7] it was 8.7% (inactive); in assay [8], 15.5% (inactive). Also, the inhibition of aggregation in assay [2] is -29.8% (inactive). Also, the nuclei count in assay [2] is 109%; in assay [3], 94.5%. In addition, the fluorescence slope was -0.498 (inactive) in assay [4] and 0.00498 (inactive) in assay [6]. In assay [5], the NADPH fluorescence slope is -1.1e-05 (inactive).
For the compound `CCCCC(CC)C(=O)Nc1ccccc1C#N` (centres undefined), in assay [1], the cell count came out at 452. The inhibition in assay [1] is 6% (inactive); in assay [3], -63.4% (inactive); in assay [7], 14.8% (inactive); in assay [8] it was 22.1% (inactive). Moreover, in assay [2], the inhibition of aggregation is -12.4% (inactive). The nuclei count in assay [2] turned out to be 106%; in assay [3], 118%. In addition, the fluorescence slope was -0.419 (inactive) in assay [4] and 0.00611 (inactive) in assay [6]. Further, the NADPH fluorescence slope in assay [5] was -2e-05 (inactive).
Regarding `CCCn1c(=O)c2ccccc2n2c(SCc3cc(=O)n4ccsc4n3)nnc12`, in assay [1], the cell count was found to be 556. For the same compound, the inhibition in assay [1] was -10.8% (inactive); in assay [3] it was -8.3% (inactive); in assay [7], 1.22% (inactive); in assay [8], 12% (inactive). Besides, the inhibition of aggregation in assay [2] was -7% (inactive). Also, the results for the nuclei count in assay [2] and in assay [3] were 90.4% and 136%, respectively. Also, the figures for the fluorescence slope in assay [4] and in assay [6] were -0.479 (inactive) and 0.00554 (inactive), respectively. The NADPH fluorescence slope in assay [5] is 1.9e-05 (inactive).
With `CCCCOC(=O)Nc1nc2ccc(OC)cc2s1`, the cell count in assay [1] worked out at 743. The inhibition in assay [1] was -10.1% (inactive); in assay [3], -29.1% (inactive); in assay [7], -0.307% (inactive); in assay [8] it was -118% (inactive). Moreover, in assay [2], the inhibition of aggregation was 7.1% (inactive). Further, the nuclei count in assay [2] was found to be 100%; in assay [3], 108%. Further, the fluorescence slope was -0.324 (inactive) in assay [4] and 0.00658 (inactive) in assay [6]. The NADPH fluorescence slope in assay [5] was -5.1e-05 (inactive).
Consider `COc1cccc(OC)c1C(=O)Nc1ccccc1N1CCCC1`, for which the cell count in assay [1] was found to be 417. In addition, the inhibition in assay [1] was -3.4% (inactive); in assay [3] it was 4.8% (inactive); in assay [7], 15.4% (inactive); in assay [8], 8.75% (inactive). The inhibition of aggregation in assay [2] was 3.7% (inactive). The nuclei count in assay [2] is 92.9%; in assay [3], 118%. Besides, the fluorescence slope in assay [4] is -0.474 (inactive); in assay [6], 0.00391 (inactive). In assay [5], the NADPH fluorescence slope was -5.8e-05 (inactive).
Regarding `Cc1cc(C)nc(N2CCCC(C(=O)Nc3ccc4c(c3)OCO4)C2)n1` (centres undefined), in assay [1], the cell count is 563. Besides, the inhibition was -19.4% (inactive) in assay [1], 7.1% (inactive) in assay [3], -3.52% (inactive) in assay [7] and -3.39% (inactive) in assay [8]. In assay [2], the inhibition of aggregation is 15.3% (inactive). The values for the nuclei count in assay [2] and in assay [3] were 71.5% and 95.8%, respectively. Also, the fluorescence slope was -0.279 (inactive) in assay [4] and 0.0054 (inactive) in assay [6]. In addition, the NADPH fluorescence slope in assay [5] is 4.9e-06 (inactive).

(Values after PubChem BioAssay.)
